Experimental data published in ChEMBL document CHEMBL1156681, “Synthesis, anti-bacterial, anti-asthmatic and anti-diabetic activities of novel N-substituted-2-(4-phenylethynyl-phenyl)-1H-benzimidazoles and N-substituted 2[4-(4,4-dimethyl-thiochroman-6-yl-ethynyl)-phenyl)-1H-benzimidazoles” (2008).
Values after ≈ are worked out from the molar mass of the structure shown. Active and inactive are the calls of the source. The calls are words filed in the database; no cut-off is given here.

Experiments:
[1] = target: T1, Phosphodiesterase 4 (Homo sapiens) (UniProt P27815+Q08499+Q07343+Q08493); conditions: 0.075 uM
[2] = target: T2, Tyrosine-protein phosphatase non-receptor type 1 (Homo sapiens) (UniProt P18031); experiment: Inhibition of human recombinant PTP1B at 30 uM after 30 mins relative to control
T2 sequence (whole entry): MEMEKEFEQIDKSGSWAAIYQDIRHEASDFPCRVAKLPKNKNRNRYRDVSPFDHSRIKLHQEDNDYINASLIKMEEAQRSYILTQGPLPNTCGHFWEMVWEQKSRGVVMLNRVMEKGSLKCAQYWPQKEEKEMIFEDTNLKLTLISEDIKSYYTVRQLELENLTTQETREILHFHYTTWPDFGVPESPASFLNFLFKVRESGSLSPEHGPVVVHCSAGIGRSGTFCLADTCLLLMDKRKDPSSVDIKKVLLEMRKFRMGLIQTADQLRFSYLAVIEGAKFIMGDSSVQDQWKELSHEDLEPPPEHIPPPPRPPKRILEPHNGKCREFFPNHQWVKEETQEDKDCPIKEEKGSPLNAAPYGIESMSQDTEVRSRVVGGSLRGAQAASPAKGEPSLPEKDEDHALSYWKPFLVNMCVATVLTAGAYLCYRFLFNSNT
Procedure, shortened: (§1)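 In-house human recombinant PTP-1B (~35 ng) was assayed with p-nitrophenyl phosphate in 25 mM Hepes, 3 mM DTT and 1 mM EDTA, pH 7.4, with DMSO at ≤1%. Absorbance at 405 nm was monitored continuously at 30 °C for 30 min, then NaOH was added and 405 nm read again. Activity was expressed as % of control, and % inhibition as 100 minus activity.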

[3] = test system: Staphylococcus aureus; experiment: Antibacterial activity against Staphylococcus aureus at 0.1 ug/ml after 48 hrs by tube dilution method; assay type: functional, organism-based
Procedure, shortened: (§2)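 Compounds dissolved in DMSO and tested by tube dilution at […]. Tubes were incubated at 37 °C for 48 h. Growth was scored against the DMSO control as poor, medium or confluent (no inhibition). MIC was taken from the dilution series. Cephalexin served as the reference antibacterial and DMSO as the solvent control.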

[4] = test system: Staphylococcus aureus; experiment: Antibacterial activity against Staphylococcus aureus at 1 ug/ml after 48 hrs by tube dilution method; assay type: functional, organism-based
Procedure, shortened: as §2

[5] = test system: Staphylococcus aureus; experiment: Antibacterial activity against Staphylococcus aureus at 10 ug/ml after 48 hrs by tube dilution method; assay type: functional, organism-based
Procedure, shortened: as §2

[6] = test system: Staphylococcus aureus; experiment: Antibacterial activity against Staphylococcus aureus at 100 ug/ml after 48 hrs by tube dilution method; assay type: functional, organism-based
Procedure, shortened: as §2

[7] = test system: Staphylococcus aureus; experiment: Antibacterial activity against Staphylococcus aureus at 500 ug/ml after 48 hrs by tube dilution method; assay type: functional, organism-based
Procedure, shortened: as §2

[8] = test system: Staphylococcus aureus; experiment: Antibacterial activity against Staphylococcus aureus after 48 hrs by tube dilution method; assay type: functional
Procedure, shortened: as §2

[9] = test system: Salmonella typhimurium; experiment: Antibacterial activity against Salmonella Typhimurium at 0.1 ug/ml after 48 hrs by tube dilution method; assay type: functional, organism-based; conditions: Salmonella enterica subsp. enterica serovar Typhimurium
Procedure, shortened: as §2

[10] = test system: Salmonella typhimurium; experiment: Antibacterial activity against Salmonella Typhimurium at 1 ug/ml after 48 hrs by tube dilution method; assay type: functional, organism-based; conditions: Salmonella enterica subsp. enterica serovar Typhimurium
Procedure, shortened: as §2

[11] = test system: Salmonella typhimurium; experiment: Antibacterial activity against Salmonella Typhimurium at 10 ug/ml after 48 hrs by tube dilution method; assay type: functional, organism-based; conditions: Salmonella enterica subsp. enterica serovar Typhimurium
Procedure, shortened: as §2

[12] = test system: Salmonella typhimurium; experiment: Antibacterial activity against Salmonella Typhimurium at 100 ug/ml after 48 hrs by tube dilution method; assay type: functional, organism-based; conditions: Salmonella enterica subsp. enterica serovar Typhimurium
Procedure, shortened: as §2

[13] = test system: Salmonella typhimurium; experiment: Antibacterial activity against Salmonella Typhimurium at 500 ug/ml after 48 hrs by tube dilution method; assay type: functional, organism-based; conditions: Salmonella enterica subsp. enterica serovar Typhimurium
Procedure, shortened: as §2

[14] = test system: Salmonella typhimurium; experiment: Antibacterial activity against Salmonella Typhimurium after 48 hrs by tube dilution method; assay type: functional, Salmonella enterica subsp. enterica serovar Typhimurium; conditions: Salmonella enterica
Procedure, shortened: as §2

[15] = target: T1, Phosphodiesterase 4 (Homo sapiens); experiment: Inhibition of human PDE4 at 1 uM after 20 mins; assay type: protein assay
[16] = target: Dipeptidyl peptidase 4 (Homo sapiens) (UniProt P27487); experiment: Inhibition of human recombinant DPP4 at 0.3 uM after 30 mins relative to control
Procedure, shortened: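 Recombinant human DPP-IV (10 ng) was run in 25 mM Tris pH 7.4, 140 mM NaCl, 10 mM KCl and 1% BSA with Gly-Pro-AMC substrate. Compounds in DMSO were added, and AMC release was followed kinetically at 30 °C for 30 min (ex 380 / em 460 nm). Percent inhibition was calculated against the solvent-only control.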

[17] = test system: Staphylococcus aureus; experiment: Antibacterial activity against Staphylococcus aureus at 200 ug/ml after 48 hrs by tube dilution method; assay type: functional, organism-based
Procedure, shortened: as §2

[18] = test system: Salmonella typhimurium; experiment: Antibacterial activity against Salmonella Typhimurium at 200 ug/ml after 48 hrs by tube dilution method; assay type: functional, organism-based; conditions: Salmonella enterica subsp. enterica serovar Typhimurium
Procedure, shortened: as §2

[19] = target: T2, Tyrosine-protein phosphatase non-receptor type 1 (Homo sapiens); experiment: Inhibition of human recombinant PTP1B at 0.3 uM after 30 mins relative to control
Procedure, shortened: as §1

Sequence of Dipeptidyl peptidase 4 (Homo sapiens) (P27487 whole entry, looked up): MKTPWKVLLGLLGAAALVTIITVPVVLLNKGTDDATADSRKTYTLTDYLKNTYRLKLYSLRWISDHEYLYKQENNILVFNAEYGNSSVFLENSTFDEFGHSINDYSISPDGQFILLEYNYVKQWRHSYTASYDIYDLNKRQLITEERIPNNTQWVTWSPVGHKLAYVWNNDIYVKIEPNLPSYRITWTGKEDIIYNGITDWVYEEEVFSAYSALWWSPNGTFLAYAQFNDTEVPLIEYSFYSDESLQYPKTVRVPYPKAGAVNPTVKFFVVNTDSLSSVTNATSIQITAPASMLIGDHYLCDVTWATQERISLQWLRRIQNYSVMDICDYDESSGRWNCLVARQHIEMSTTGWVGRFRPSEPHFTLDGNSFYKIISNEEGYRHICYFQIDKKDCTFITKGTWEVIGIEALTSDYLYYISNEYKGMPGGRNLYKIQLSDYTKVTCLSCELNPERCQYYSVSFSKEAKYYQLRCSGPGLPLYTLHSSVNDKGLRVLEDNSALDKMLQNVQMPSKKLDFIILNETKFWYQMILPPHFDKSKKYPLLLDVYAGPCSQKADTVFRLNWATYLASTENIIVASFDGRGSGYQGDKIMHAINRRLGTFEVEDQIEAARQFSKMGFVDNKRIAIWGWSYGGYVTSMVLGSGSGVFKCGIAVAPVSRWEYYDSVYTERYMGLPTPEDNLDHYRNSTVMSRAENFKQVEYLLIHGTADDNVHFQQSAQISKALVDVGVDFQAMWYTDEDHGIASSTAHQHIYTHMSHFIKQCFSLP

inhibition [1]	inhibition [2]	MIC [8]	MIC [14]	inhibition [15]	inhibition [16]	inhibition [19]	SMILES	Activity [3]	Activity [4]	Activity [5]	Activity [6]	Activity [7]	Activity [9]	Activity [10]	Activity [11]	Activity [12]	Activity [13]	Activity [17]	Activity [18]
45.3%							COc1ccc([C@]2(C#N)CC[C@@H](C(=O)O)CC2)cc1OC1CCCC1												
	2.2%	500 µg/mL (≈ 1550 µM)	500 µg/mL (≈ 1550 µM)	13.5%	0%		CCn1c(-c2ccc(C#Cc3ccccc3)cc2)nc2ccccc21	inactive	inactive	inactive	inactive	Active	inactive	inactive	inactive	inactive	Active		
	5.84%	500 µg/mL (≈ 1270 µM)	500 µg/mL (≈ 1270 µM)	16.2%	0%		CCCCOC(=O)n1c(-c2ccc(C#Cc3ccccc3)cc2)nc2ccccc21	inactive	inactive	inactive	inactive	Active	inactive	inactive	inactive	inactive	Active		
		10 µg/mL (≈ 28.8 µM)	200 µg/mL (≈ 576 µM)				CC1=C(C(=O)O)N2C(=O)[C@@H](NC(=O)[C@H](N)c3ccccc3)[C@H]2SC1 [CEPHALEXIN ANHYDROUS]	inactive	inactive	Active	Active	Active	inactive	inactive			Active	Active	Active
	17.4%	500 µg/mL (≈ 1270 µM)	500 µg/mL (≈ 1270 µM)	17.2%	0%		CC(C)COC(=O)n1c(-c2ccc(C#Cc3ccccc3)cc2)nc2ccccc21	inactive	inactive	inactive	inactive	Active	inactive	inactive	inactive	inactive	Active		
						49.1%	C=C(O)CN(c1ccccc1C(=O)O)C(CCC(=O)N[C@@H](CCSC)C(=O)O)CNC(=O)C(Cc1cccc(CC)c1)NC(C)=O (some centres undefined)												
